≈ marks a conversion by molar mass, not a printed value.
Tests used:
Pseudomonas aeruginosa [1] = experiment: Synergistic antibacterial activity against Pseudomonas aeruginosa PAO1 assessed as fold change in rifampicin MIC at <=0.25 times MIC incubated for overnight by microbroth dilution checkerboard assay relative to rifampicin alone; type: functional
Outline: (§1)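 Checkerboard microdilution in Tryptic Soy Broth, run like the MIC assay. Overnight TSB cultures were back-diluted to OD 0.01 and added 1:1 to the combined two-fold series of both agents, then incubated overnight at 37 °C. Growth/no-growth was called at <0.1 OD600. MICs alone were read on the same plates. FIC index came from the most synergistic well; three independent repeats, mean ± SD.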

Pseudomonas aeruginosa [2] = experiment: Antibacterial activity against Pseudomonas aeruginosa NCTC 13437 assessed as bacterial growth inhibition incubated for overnight by microbroth dilution method; type: functional
Outline: (§2)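 Broth microdilution in Tryptic Soy Broth. DMSO stocks were diluted in TSB as 2-fold series. Overnight TSB cultures were back-diluted to OD 0.01 and mixed 1:1 with compound. Incubation was overnight at 37 °C. MIC was the lowest concentration without visible growth (<0.1 OD600). DMSO vehicle was checked at equivalent concentrations.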

Acinetobacter baumannii [3] = experiment: Antibacterial activity against Acinetobacter baumannii ATCC 17978 assessed as bacterial growth inhibition incubated for overnight by microbroth dilution method; type: functional; outline: as §2
Enterococcus faecalis [4] = experiment: Antibacterial activity against vancomycin sensitive Enterococcus faecalis NCTC 775 assessed as bacterial growth inhibition incubated for overnight by microbroth dilution method
Enterococcus faecium = experiment: Antibacterial activity against vancomycin resistant Enterococcus faecium NCTC 12204 assessed as bacterial growth inhibition incubated for overnight by microbroth dilution method; type: functional
Outline: (§3)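 Microbroth dilution in Tryptic Soy Broth. DMSO stocks were diluted in TSB as 2-fold series. Overnight TSB cultures were back-diluted to OD 0.01 and mixed 1:1 with compound. Incubation was overnight at 37 °C. MIC is the lowest concentration with no visible growth (<0.1 OD600). DMSO at equivalent concentrations was checked.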

Escherichia coli [5] = experiment: Antibacterial activity against Escherichia coli NCTC 12923 assessed as bacterial growth inhibition incubated for overnight by microbroth dilution method; type: functional; outline: as §2
Klebsiella pneumoniae [6] = experiment: Antibacterial activity against Klebsiella pneumoniae M6 assessed as bacterial growth inhibition incubated for overnight by microbroth dilution method
Acinetobacter baumannii [7] = experiment: Synergistic antibacterial activity against Acinetobacter baumannii AYE assessed as rifampicin MIC at <=0.25 times MIC incubated for overnight by microbroth dilution checkerboard assay; type: functional
Outline: (§4)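 Checkerboard microdilution under MIC conditions (TSB, overnight, 37 °C). Two-fold series of each agent were combined on one plate before bacteria were added, and single-agent MICs were measured on the same plate. FIC = sum of combination MIC/alone MIC for each agent, taken from the most synergistic well. Three independent repeats, mean ± SD. ≤0.5 was taken as strong synergy and 0.5–<1 as weak.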

Acinetobacter baumannii [8] = experiment: Synergistic antibacterial activity against Acinetobacter baumannii ATCC 17978 assessed as fold change in rifampicin MIC at <=0.25 times MIC incubated for overnight by microbroth dilution checkerboard assay relative to rifampicin alone; type: functional; outline: as §4
Staphylococcus aureus [9] = experiment: Antibacterial activity against methicillin resistant Staphylococcus aureus USA 300 assessed as bacterial growth inhibition incubated for overnight by microbroth dilution method; type: functional; outline: as §3
Escherichia coli [10] = experiment: Synergistic antibacterial activity against Escherichia coli NCTC 12923 assessed as fold change in rifampicin MIC at <=0.25 times MIC incubated for overnight by microbroth dilution checkerboard assay relative to rifampicin alone; type: functional; outline: as §4
Enterococcus faecalis [11] = experiment: Antibacterial activity against vancomycin resistant Enterococcus faecalis NCTC 12201 assessed as bacterial growth inhibition incubated for overnight by microbroth dilution method; type: functional; outline: as §3
Staphylococcus aureus [12] = experiment: Antibacterial activity against methicillin sensitive Staphylococcus aureus ATCC 9144 assessed as bacterial growth inhibition incubated for overnight by microbroth dilution method; type: functional; outline: as §3
Pseudomonas aeruginosa [13] = experiment: Synergistic antibacterial activity against Pseudomonas aeruginosa PAO1 assessed as rifampicin MIC at <=0.25 times MIC incubated for overnight by microbroth dilution checkerboard assay; type: functional; outline: as §1
Klebsiella pneumoniae [14] = experiment: Synergistic antibacterial activity against Klebsiella pneumoniae NCTC 13368 assessed as rifampicin MIC at <=0.25 times MIC incubated for overnight by microbroth dilution checkerboard assay; type: functional; outline: as §4
Staphylococcus aureus [15] = experiment: Antibacterial activity against methicillin sensitive Staphylococcus aureus 1199B assessed as bacterial growth inhibition incubated for overnight by microbroth dilution method; type: functional; outline: as §3
Escherichia coli [16] = experiment: Synergistic antibacterial activity against Escherichia coli NCTC 12923 assessed as rifampicin MIC at <=0.25 times MIC incubated for overnight by microbroth dilution checkerboard assay; type: functional; outline: as §4
Acinetobacter baumannii [17] = experiment: Synergistic antibacterial activity against Acinetobacter baumannii ATCC 17978 assessed as rifampicin MIC at <=0.25 times MIC incubated for overnight by microbroth dilution checkerboard assay; type: functional; outline: as §4
Pseudomonas aeruginosa [18] = experiment: Antibacterial activity against Pseudomonas aeruginosa PAO1 assessed as bacterial growth inhibition incubated for overnight by microbroth dilution method; type: functional; outline: as §2
Acinetobacter baumannii [19] = experiment: Synergistic antibacterial activity against Acinetobacter baumannii AYE assessed as fold change in rifampicin MIC at <=0.25 times MIC incubated for overnight by microbroth dilution checkerboard assay relative to rifampicin alone; type: functional; outline: as §4
Pseudomonas aeruginosa [20] = experiment: Synergistic antibacterial activity against Pseudomonas aeruginosa NCTC 13437 assessed as rifampicin MIC at <=0.25 times MIC incubated for overnight by microbroth dilution checkerboard assay; type: functional; outline: as §1
Acinetobacter baumannii [21] = experiment: Antibacterial activity against Acinetobacter baumannii AYE assessed as bacterial growth inhibition incubated for overnight by microbroth dilution method; type: functional; outline: as §2
Klebsiella pneumoniae [22] = experiment: Antibacterial activity against ESBL Klebsiella pneumoniae NCTC 13368 assessed as bacterial growth inhibition incubated for overnight by microbroth dilution method
Klebsiella pneumoniae [23] = experiment: Synergistic antibacterial activity against […] Klebsiella pneumoniae M6 assessed as rifampicin MIC at <=0.25 times MIC incubated for overnight by microbroth dilution checkerboard assay; type: functional
Outline: (§5)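 Checkerboard run under the MIC conditions (TSB, overnight, 37 °C). Antibiotic and lipoguanidine 2-fold series were combined on one plate before bacteria were added. Growth/no-growth was scored as for the MIC (<0.1 OD600). Single-agent MICs were measured on the same plates. Three independent repeats were done.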

Klebsiella pneumoniae [24] = experiment: Synergistic antibacterial activity against Klebsiella pneumoniae NCTC 13368 assessed as fold change in rifampicin MIC at <=0.25 times MIC incubated for overnight by microbroth dilution checkerboard assay relative to rifampicin alone; type: functional; outline: as §5
Staphylococcus aureus [25] = experiment: Antibacterial activity against methicillin resistant Staphylococcus aureus NCTC 13616 assessed as bacterial growth inhibition incubated for overnight by microbroth dilution method; type: functional; outline: as §3
Pseudomonas aeruginosa [26] = experiment: Synergistic antibacterial activity against Pseudomonas aeruginosa NCTC 13437 assessed as fold change in rifampicin MIC at <=0.25 times MIC incubated for overnight by microbroth dilution checkerboard assay relative to rifampicin alone; type: functional; outline: as §1
Acinetobacter baumannii [27] = experiment: Synergistic antibacterial activity against Acinetobacter baumannii AYE assessed as bacterial growth inhibition incubated for overnight in presence of PBMN by microbroth dilution method relative to control; type: functional
Outline: (§6)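 Adapted broth microdilution in TSB. The test compound was in a 2-fold dilution series, with PMBN added at a fixed 30 µg/mL. Bacteria at OD 0.02 were added, and plates were incubated overnight at 37 °C. Growth/no growth was read as for the MIC (<0.1 OD600).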

Acinetobacter baumannii [28] = experiment: Synergistic antibacterial activity against Acinetobacter baumannii ATCC 17978 assessed as bacterial growth inhibition incubated for overnight in presence of PBMN by microbroth dilution method relative to control; type: functional; outline: as §6
Klebsiella pneumoniae [29] = experiment: Synergistic antibacterial activity against Klebsiella pneumoniae M6 assessed as bacterial growth inhibition incubated for overnight in presence of PBMN by microbroth dilution method relative to control; type: functional; outline: as §6
Pseudomonas aeruginosa [30] = experiment: Synergistic antibacterial activity against Pseudomonas aeruginosa PAO1 assessed as bacterial growth inhibition incubated for overnight in presence of […] by microbroth dilution method relative to control; type: functional
Outline: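 Fixed-concentration combination MIC in TSB. The first agent was set in a two-fold dilution series (100 µL/well), then 50 µL/well of the second agent at a fixed concentration was added; PMBN was fixed at 30 µg/mL. Bacteria at OD 0.02 (50 µL) went into 150 µL of compounds, overnight at 37 °C. MIC was the lowest concentration without visible growth (<0.1 OD600).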

Klebsiella pneumoniae [31] = experiment: Synergistic antibacterial activity against Klebsiella pneumoniae NCTC 13368 assessed as bacterial growth inhibition incubated for overnight in presence of PBMN by microbroth dilution method relative to control; type: functional; outline: as §6
Escherichia coli [32] = experiment: Synergistic antibacterial activity against Escherichia coli NCTC 12923 assessed as bacterial growth inhibition incubated for overnight in presence of PBMN by microbroth dilution method relative to control; type: functional; outline: as §6
Pseudomonas aeruginosa [33] = experiment: Synergistic antibacterial activity against Pseudomonas aeruginosa NCTC 13437 assessed as bacterial growth inhibition incubated for overnight in presence of PBMN by microbroth dilution method relative to control; type: functional; outline: as §6

Row | Compound | fold change (FC) (Pseudomonas aeruginosa [1]) | MIC (Pseudomonas aeruginosa [2]) [µg/mL] | MIC (Acinetobacter baumannii [3]) [µg/mL] | MIC (Enterococcus faecalis [4]) [µg/mL] | MIC (Enterococcus faecium) [µg/mL] | MIC (Escherichia coli [5]) [µg/mL] | MIC (Klebsiella pneumoniae [6]) [µg/mL] | MIC (Acinetobacter baumannii [7]) [µg/mL] | fold change (FC) (Acinetobacter baumannii [8]) | MIC (Staphylococcus aureus [9]) [µg/mL] | fold change (FC) (Escherichia coli [10]) | MIC (Enterococcus faecalis [11]) [µg/mL] | MIC (Staphylococcus aureus [12]) [µg/mL] | MIC (Pseudomonas aeruginosa [13]) [µg/mL] | MIC (Klebsiella pneumoniae [14]) [µg/mL] | MIC (Staphylococcus aureus [15]) [µg/mL] | MIC (Escherichia coli [16]) [µg/mL] | MIC (Acinetobacter baumannii [17]) [µg/mL] | MIC (Pseudomonas aeruginosa [18]) [µg/mL] | fold change (FC) (Acinetobacter baumannii [19]) | also measured
1 | N=C(N)NCCCCCCCCNC(=N)N | 0 | > 128 | > 128 | > 128 | > 128 | > 128 | > 128 | 8 | >=4 | 128 (≈ 561 µM) | 0 | > 128 | 128 (≈ 561 µM) | 32 | 32 | > 128 | 8 | 1 | > 128 | 0 | MIC (Pseudomonas aeruginosa [20]): 32 µg/mL; MIC (Acinetobacter baumannii [21]): > 128 µg/mL; MIC (Klebsiella pneumoniae [22]): > 128 µg/mL; MIC (Klebsiella pneumoniae [23]): 16 µg/mL; fold change (FC) (Klebsiella pneumoniae [24]): 0; MIC (Staphylococcus aureus [25]): > 128 µg/mL; fold change (FC) (Pseudomonas aeruginosa [26]): 0
2 | CCCCC/C=C\C/C=C\CCCCCCCCNC(=N)NCCCCCCCCN | 0 | > 128 | 8 (≈ 18.4 µM) | 8 (≈ 18.4 µM) | 4 (≈ 9.2 µM) | 8 (≈ 18.4 µM) | 16 (≈ 36.8 µM) | 2 | 0 | 2 (≈ 4.6 µM) | 0 | 4 (≈ 9.2 µM) | 2 (≈ 4.6 µM) | 16 | 8 | 4 (≈ 9.2 µM) | 8 | ≤ 0.125 | > 128 | >=4 | inhibition (INH) (Acinetobacter baumannii [27]): <20%; inhibition (INH) (Acinetobacter baumannii [28]): <20%; inhibition (INH) (Klebsiella pneumoniae [29]): <20%; inhibition (INH) (Pseudomonas aeruginosa [30]): <20%; inhibition (INH) (Klebsiella pneumoniae [31]): <20%; inhibition (INH) (Escherichia coli [32]): <20%; MIC (Pseudomonas aeruginosa [20]): 16 µg/mL; inhibition (INH) (Pseudomonas aeruginosa [33]): <20%; MIC (Acinetobacter baumannii [21]): 16 µg/mL (≈ 36.8 µM); MIC (Klebsiella pneumoniae [22]): 32 µg/mL (≈ 73.6 µM); MIC (Klebsiella pneumoniae [23]): 4 µg/mL; fold change (FC) (Klebsiella pneumoniae [24]): >=4; MIC (Staphylococcus aureus [25]): 4 µg/mL (≈ 9.2 µM); fold change (FC) (Pseudomonas aeruginosa [26]): 0
3 | NCCCCCCCCN=C(N)N | 0 | > 128 | > 128 | > 128 | > 128 | 128 (≈ 687 µM) | > 128 | 4 | >=4 | 128 (≈ 687 µM) | 0 | > 128 | 128 (≈ 687 µM) | 32 | 32 | > 128 | 16 | 1 | > 128 | >=4 | MIC (Pseudomonas aeruginosa [20]): 32 µg/mL; MIC (Acinetobacter baumannii [21]): > 128 µg/mL; MIC (Klebsiella pneumoniae [22]): > 128 µg/mL; MIC (Klebsiella pneumoniae [23]): 16 µg/mL; fold change (FC) (Klebsiella pneumoniae [24]): 0; MIC (Staphylococcus aureus [25]): > 128 µg/mL; fold change (FC) (Pseudomonas aeruginosa [26]): 0

Reference: ChEMBL document CHEMBL5357066, “Development of Novel Membrane Disrupting Lipoguanidine Compounds Sensitizing Gram-Negative Bacteria to Antibiotics” (ACS Med Chem Lett, 2024)
